The results in this text go back to PubChem BioAssay AID588627 (Johns Hopkins Ion Channel Center, 2011).

The campaign covered roughly 310,000 compounds. About 1,400 (0.45%) were called active.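 How the source made its calls: active means calcium response B-score plate-corrected fluorescence ratio at least 3 library SD, with starting fluorescence B-score inside 5 SD; inactive means the rest.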 For the sample, actives were picked, then their nearest neighbours and some compounds at random.

Sequence of Mas-related G-protein coupled receptor member X1 (Homo sapiens) (Q96LB2 whole entry, looked up): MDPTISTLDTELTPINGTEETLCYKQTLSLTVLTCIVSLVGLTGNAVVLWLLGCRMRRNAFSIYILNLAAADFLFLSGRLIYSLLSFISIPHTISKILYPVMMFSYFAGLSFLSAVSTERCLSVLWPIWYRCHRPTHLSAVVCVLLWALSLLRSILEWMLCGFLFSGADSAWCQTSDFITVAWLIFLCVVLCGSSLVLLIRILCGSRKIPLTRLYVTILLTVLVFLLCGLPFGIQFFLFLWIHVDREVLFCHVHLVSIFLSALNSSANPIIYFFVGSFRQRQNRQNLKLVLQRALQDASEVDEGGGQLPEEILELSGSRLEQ

This assay concerns the target Mas-related G-protein coupled receptor member X1 (Homo sapiens) (UniProt Q96LB2). Nature of the assay: agonists of human MrgX1 receptor, primary screen, HEK293 cells, Fluo-4 calcium flux (AID 588627).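 On B-score: B-score of the peak-minus-trough calcium fluorescence change over baseline.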 To be noted: Fluo-4 calcium fluorescence, agonist mode, at 10 µM; active compounds read high. In short, it runs like this:
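Test system: HEK293 cells stably expressing human MrgX1 receptor; amount: 15,000 cells per well; doses: compound delivered in addition one of three; times: overnight plating before 1 h dye loading; detection: Fluo-4 NW calcium-flux fluorescence, kinetic read; read-out basis: B-scored fluorescence response ratio; controls: positive and negative controls per plate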
A general note: Calcium assays in cells follow changes in intracellular calcium, usually with a dye or a luminescent sensor.
Regarding `CC(=O)NCC(O)c1ccc([N+](=O)[O-])cc1` (stereo not given), the B-score result was “inactive”. The same measure for `Cc1c(C)c2c(OCC(=O)NCCCO)cc3c(c2oc1=O)CCC(C)(C)O3`: “inactive”; for `Cc1ncoc1C(=O)N1CCCC(C(=O)c2ccc3c4c(cccc24)CC3)C1` (stereo not given): “inactive”; for `O=C(COC(=O)CNS(=O)(=O)c1ccccc1)NC12CC3CC(CC(C3)C1)C2`: “inactive”. The same measure for `COc1ccc(Nc2ncc(C(=O)N3CCN(c4ccccc4OC)CC3)c3ccccc23)cc1`: “inactive”; for `COc1ccccc1N(CC(=O)N1CCCCC1)S(=O)(=O)c1ccccc1`: 50 (active); for `COc1cc(CO)ccc1OCC(=O)Nc1cccc2ccccc12`: “inactive”. In the case of `COc1ccc(Cl)cc1C(=O)NNC(=S)NC(=O)/C=C/c1ccco1`, the B-score is 51.7 (active). For the compound `COc1ccc(N(CC(=O)N2CCCCCC2)S(=O)(=O)c2ccccc2)cc1`, the B-score result was “inactive”.

For the compound `CC(C)=CCc1c(O)c(CC=C(C)C)c2occ(-c3ccc(O)cc3)c(=O)c2c1O`, the B-score was 29.8 (active). In the case of `CC(C)COC(=O)c1ccc(NC(=O)C2C3C=CC(C3)C2C(=O)O)cc1` (stereo not given), the B-score entry was “inactive”.

Regarding `CNC(=S)N1CCC(NC(=O)C(Cc2ccc(F)cc2)NC(C)=O)CC1` (stereo not given), the B-score entry was “inactive”.

Turning to `Cc1cccc(-c2nc3ccccc3c(=O)n2NC(=O)Cc2ccc(Cl)cc2)c1`, the B-score entry is “inactive”.

On to `CCn1c(SCC(=O)Nc2ccc(C)cc2)nc2nc3c(cc2c1=O)CCCC3`, for which the B-score result was “inactive”.

Take `O=[N+]([O-])c1ccc2c(c1)C(O)n1nc(-c3ccccc3)nc1S2` (stereo not given): the B-score result is “inactive”. As for `O=C(N/N=C/c1cc(Cl)cc([N+](=O)[O-])c1O)C(O)(c1ccccc1)c1ccccc1`, the figure is 36.2 (active); as for `CC(=O)Nc1nc2c(s1)C(=O)NCC(C)(C)C2`, “inactive”; as for `CN(Cc1ccccc1)C(=O)CCc1ccccc1`, “inactive”. `COc1ccc(CCNc2ncnc3c2nnn3Cc2ccccc2)cc1`: the B-score entry is “inactive”. As for `CCOC(=O)/C=c1\s/c(=C\c2ccc(C#N)cc2)c(=O)n1CC(=O)Nc1cccc(C)c1C`, the entry is “inactive”; as for `O=C(NC1CCCCC1)c1ccc(-c2ccc(Cl)cc2)o1`, “inactive”. The same measure for `CN(CCOc1ccc(Br)cc1)CC(=O)Nc1cccc(S(=O)(=O)NC2=NCCC2)c1`: “inactive”; for `CC(=O)OC(C)C[N+](C)(C)C` (stereo not given): 119 (active); for `COc1ccc(OCc2cn3c(C)cc(C)nc3n2)cc1`: “inactive”. The same measure for `CS(=O)(=O)N1CCc2cc(C(=O)Nc3ccccc3Br)ccc21`: “inactive”; for `O=C(N/C(=C/c1ccc(Cl)cc1)C(=O)N1CCCCC1)c1ccco1`: “inactive”.

`Cc1nn(CCCC(=O)NCc2ccccc2Cl)c(=O)c2nccn12`: the B-score result was “inactive”. In the case of `Cc1cc(C)cc(NC(=O)c2cccc(NC(=O)C3C4CC5OC(=O)C3C5C4)c2)c1` (stereo not given), the B-score result was “inactive”. The same measure for `COc1ccc(OC)c(NC(=O)c2ccc3c(c2)C(=O)N(c2ccc(OC(C)=O)cc2)C3=O)c1`: “inactive”; for `Cc1ccc(NC2(C#N)C(=O)Nc3ccccc32)cc1` (stereo not given): 45 (active).
